Article PMC5963734 (Neuron, 2018)

Tested on: PSD-95 - α-actinin interaction
Experiment: Competition of co-IP of α-actinin with PSD-95 from brain lysates
Set-up: species or system rat
Conditions: added to Triton X-100 brain lysate during IP of PSD-95; Figure 3D
Summary of the method: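 Adult rat brain (1 g) homogenised on ice in buffer A (150 mM NaCl, 10 mM HEPES, 10 mM EDTA, 10 mM EGTA, pH 7.4) with protease inhibitors and 1% Triton X-100, then cleared at 250,000 × g for 30 min. Competitors added: PSD-95 peptide 1-13, GST-PSD-95 1-64, peptide 15-36, or Ca2+ plus CaM. Per IP, 1 mg protein, 1 μg PSD-95 antibody and protein G-Sepharose, 4 h at 4 °C; three washes.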

B1: GST-PSD-95 1-64 (N-term): GST fusion protein of the N-terminal 64 residues of PSD-95 (protein)
chain: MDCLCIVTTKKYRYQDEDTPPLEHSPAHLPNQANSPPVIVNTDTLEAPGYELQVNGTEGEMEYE
modifications: left off: GST, N-terminal, kept
- disruption of co-IP of α-actinin with PSD-95: disrupted
